The values that follow come from ChEMBL document CHEMBL1817547, “Design, synthesis, and biological evaluation of curcumin analogues as multifunctional agents for the treatment of Alzheimer's disease” (Bioorg Med Chem, 2011).

Activity calls are given as the source filed them. No cut-off for these calls is given here.

The nature of series [1]: Inhibition of self-mediated amyloid beta (1 to 42) aggregation after 48 hrs by thioflavin T fluorescence assay. Summed up: (§1)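 Aβ1–42 (final 20 µM) incubated in 10 mM phosphate pH 7.4 at 37 °C for 48 h with or without compound (2, 5, 10, 20, 50 µM). Samples diluted into 50 mM glycine–NaOH pH 8.5 with 5 µM ThT, read at ex 450/em 485 nm. Inhibition % = (1 − IFi/IFc) × 100; mean ± SD from at least two independent measurements.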

Series [2] is described as follows: Antioxidant activity assessed as trolox equivalent of APPH-induced radical scavenging activity at 0.625 to 2.5 uM by ORAC fluorescence assay. It is filed as functional. Summed up:
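AAPH (40 mM) peroxyl-radical decay of fluorescein (140 nM working solution) in 75 mM potassium phosphate pH 7.4; compounds from DMSO stocks tested at final 2.5, 1.25 and 0.625 µM. Each mixture in four replicates, at least four independent runs. Curves normalized to blank, net AUC computed, values expressed as Trolox equivalents from a Trolox standard curve.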

Series [3] has as its system SH-SY5Y. Put plainly: Antioxidant activity in human SH-SY5Y cells assessed as decrease of tert-butyl hydroperoxide-induced ROS production at 20 uM after 24 hrs using DCFH-DA by fluorescence assay. It is filed as functional, cell-based. Summed up:
(§2)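 SH-SY5Y grown in DMEM with 10% supplement at 37 °C, 5% CO2, seeded 3 × 10^4 cells/well. After 24 h, compounds were added (2.5 µM; reference antioxidants at 20 µM). Cells were loaded with 5 µM DCFH-DA in PBS for 30 min at 37 °C, washed, then exposed to 0.1 mM t-BuOOH for 30 min. Fluorescence read at ex 485/em 535 nm, expressed as % of untreated control.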

Series [4] can be described thus: Inhibition of self-mediated amyloid beta (1 to 42) aggregation at 50 uM after 48 hrs by thioflavin T fluorescence assay relative to control. An outline of the steps:
as §1

Series [5] has as its system SH-SY5Y. Put plainly: Cytotoxicity against human SH-SY5Y cells assessed as cell viability at 2.5 uM. It is filed as cell-based. An outline of the steps:
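SH-SY5Y cells seeded at 3 × 10^4 per well, 24 h later exposed to 2.5 µM compound (final 0.05% DMSO) or vehicle for 24 h, then assessed for markers of cell death.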

The subject of series [6] is SH-SY5Y. Put plainly: Antioxidant activity in human SH-SY5Y cells assessed as decrease of tert-butyl hydroperoxide-induced ROS production at 2.5 uM after 24 hrs using DCFH-DA by fluorescence assay. It is filed as functional, cell-based. An outline of the steps: as §2
Series [7] can be described thus: Inhibition of copper-induced amyloid beta (1 to 42) aggregation in HEPES buffer at pH 6.6 after 45 mins by thioflavin T fluorescence assay. Summed up:
(§3)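 Aβ1–42 (20 µM) co-incubated with 40 µM Cu2+ or Fe2+ (HEPES pH 6.6) or Zn2+ (HEPES pH 7.4), with 150 µM NaCl, with or without 40 µM compound or clioquinol, at 37 °C for 45 min. Samples diluted into 50 mM glycine–NaOH pH 8.5 with 5 µM ThT; fluorescence read at ex 450/em 485 nm.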

Series [8] in a line: Inhibition of iron-induced amyloid beta (1 to 42) aggregation in HEPES buffer at pH 6.6 after 45 mins by thioflavin T fluorescence assay. Summed up:
as §3

A short description of series [9]: Metal chelating activity of the compound assessed as formation of iron complex at 20 uM by UV-vis spectrometry. It is filed as functional. Summed up:
(§4)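 UV spectra recorded for 20 µM compound alone or with 20 µM ZnSO4, CuSO4 or FeSO4.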

A short description of series [10]: Inhibition of zinc-induced amyloid beta (1 to 42) aggregation in HEPES buffer at pH 7.4 after 45 mins by thioflavin T fluorescence assay. An outline of the steps:
as §3

Series [11] can be described thus: Metal chelating activity of the compound assessed as formation of copper complex at 20 uM by UV-vis spectrometry. It is filed as functional. An outline of the steps:
as §4

A short description of series [12]: Inhibition of amyloid beta (1 to 42) fibril formation assessed as few short fibrils and many breakage points in fibrils at 20 to 40 uM after 32 hrs by transmission electron microscopic analysis. An outline of the steps:
(§5)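 Aβ1–42 (40 µM) aggregated with or without 20 µM compound and sampled at 0, 12 and 32 h. Samples applied to grids, washed with water, negatively stained for 1 min with 2% uranyl acetate, blotted and examined by transmission EM.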

A short description of series [13]: Metal chelating activity of the compound assessed as formation of zinc complex at 20 uM by UV-vis spectrometry. It is filed as functional. Summed up: as §4
The nature of series [14]: Inhibition of amyloid beta (1 to 42) aggregation assessed as stabilization of […] structure at 10 uM after 32 hrs by CD spectroscopy assay. Summed up: (§6)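 Aβ1–42 (20 µM) incubated at 37 °C with or without 10 µM compound in 10 mM sodium phosphate pH 7.4. At 0, 6, 12 and 32 h, far-UV CD spectra recorded at 25 °C from 190 to 260 nm in a 1 mm quartz cell (bandwidth 0.5 nm, scan 10 nm/min).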

A short description of series [15]: Inhibition of amyloid beta (1 to 42) fibril formation assessed as less thin and short fibrils at 20 to 40 uM after 12 hrs by transmission electron microscopic analysis. Summed up: as §5
Series [16] can be described thus: Inhibition of amyloid beta (1 to 42) aggregation assessed as decrease of beta-sheet structure formation at 10 uM after 32 hrs by CD spectroscopy assay. An outline of the steps: as §6
The nature of series [17]: Metal chelating activity of the compound assessed as formation of copper complex at 20 uM by molar ratio method. It is filed as functional. An outline of the steps: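 Molar ratio method: compound solutions titrated with increasing CuSO4 or FeSO4; spectra obtained by subtracting CuSO4 and compound at matching concentrations, monitoring the band at 493 nm.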

As usually defined, the IC50 is the point on the concentration scale where inhibition reaches its midpoint. Lower therefore signals higher potency. One may read the inhibition as how much of the control response was suppressed. As to `COc1cc(/C=C/C(=O)CC(=O)/C=C/c2ccc(O)c(OC)c2)ccc1O` [CURCUMIN], half-maximal inhibition in [1] (IC50) required 12.1 µM. Moreover, the Ratio in series [2] stood at 2.5. The outcome in [3] was Active. The inhibition in [4] turned out to be 71.3%.

`CN1CCN(c2ccc(/C=C/C(=O)CC(=O)/C=C/c3ccc(N4CCN(C)CC4)cc3)cc2)CC1` came in with an IC50 in [1] of 9.2 µM. In [5], the Activity result is given as “Non-toxic”. Moreover, the Ratio in series [2] worked out at 1.9. This compound registered an inhibition in series [4] of 77.8%.

Take `O=C1/C(=C/c2ccc(N3CCCCC3)cc2)CNC/C1=C\c1ccc(N2CCCCC2)cc1`: the half-maximal inhibitory concentration (IC50) in series [1] stood at 17.2 µM. The Activity entry in [5] is “Non-toxic”. Further, the Ratio in [2] stood at 2.4. Further, the inhibition in series [4] came to 64.5%.

The compound `CN1CCN(c2ccc(/C=C3\CN(C)C/C(=C\c4ccc(N5CCN(C)CC5)cc4)C3=O)cc2)CC1` came in with an IC50 in series [1] of 17.6 µM. The Activity entry in series [5] was “Non-toxic”. Besides, the Ratio in series [2] worked out at 4.7. The compound further came in with an inhibition in [4] of 65.1%.

For `CN1CCN(c2ccc(/C=C3\CCC/C(=C\c4ccc(N5CCN(C)CC5)cc4)C3=O)cc2)CC1`, the outcome in series [6] was Active. For the same compound, the half-inhibitory concentration (IC50) in series [1] is 6 µM. For the same compound, the Activity entry in series [5] is “Non-toxic”. The Ratio in series [2] is 2.6. Also, the inhibition in [4] is 73.1%.

For the compound `Oc1c(I)cc(Cl)c2cccnc12`, the inhibition result in [7] and in [8] was “Active” each time.

In [1], `CN1CCN(c2ccc(/C=C/c3cccc(/C=C/c4ccc(N5CCN(C)CC5)cc4)n3)cc2)CC1` showed a half-inhibitory concentration (IC50) of over 50 µM. For the same compound, the Activity entry in series [5] is “Non-toxic”. Also, the Ratio in [2] worked out at 1.1. This compound also had an inhibition in series [4] of 24%.

Turning to `CN1CCN(c2ccc(/C=C3\CNC/C(=C\c4ccc(N5CCN(C)CC5)cc4)C3=O)cc2)CC1`, the outcome in series [6], in series [9], in series [11] and in [17] was Active. For the same compound, the 50% inhibitory concentration (IC50) in series [1] is 2.5 µM. In addition, the inhibition result in series [10], in [7], in series [8], in series [12], in series [14] and in [15] was “Active” in each case. Besides, the inhibition result in [16] is “Active”. Besides, in [5], the Activity entry is listed as “Non-toxic”. Also, the Ratio in [2] was found to be 5.8. The same compound displayed an inhibition in series [4] of 90.2%. For the same compound, in series [13], the result was inactive.

For the compound `CN1CCN(c2ccc(/C=C/c3cccc(/C=C/c4ccc(N5CCN(C)CC5)cc4)c3)cc2)CC1`, in [1], the IC50 was over 50 µM. For the same compound, in series [5], the Activity result is reported as “Non-toxic”. Besides, the Ratio in series [2] was found to be 1.2. For the same compound, the inhibition in series [4] worked out at 42.1%.

`CN1CCN(c2ccc(/C=C3\CC/C(=C\c4ccc(N5CCN(C)CC5)cc4)C3=O)cc2)CC1`: the result in series [6] was Active. This compound came in with a half-maximal inhibitory concentration (IC50) in [1] of 12.6 µM. Moreover, the Activity entry in [5] was “Non-toxic”. In [2], the Ratio worked out at 1.7. Besides, in series [4], the inhibition stood at 67.2%.

As for `CN1CCN(c2ccc(/C=C/C(=O)/C=C/c3ccc(N4CCN(C)CC4)cc3)cc2)CC1`, in series [6], the result was Active. This compound also had a concentration for half-maximal inhibition (IC50) in [1] of 21.5 µM. The Activity result in series [5] is “Non-toxic”. Further, the Ratio in [2] amounted to 3.2. The same compound had an inhibition in series [4] of 68.6%.

`CN1CCN(c2ccc(/C=C/C(=O)c3cccc(C(=O)/C=C/c4ccc(N5CCN(C)CC5)cc4)c3)cc2)CC1` gave a half-maximal inhibitory concentration (IC50) in [1] of 37.8 µM. Moreover, the Activity entry in series [5] is reported as “Non-toxic”. Further, in series [2], the Ratio turned out to be 1.3. This compound displayed an inhibition in series [4] of 52.8%.

For `CC(=O)N[C@@H](CS)C(=O)O`, in [3], the outcome was inactive.

Consider `Cc1c(C)c2c(c(C)c1O)CCC(C)(C(=O)O)O2` (configuration not stated), for which the outcome in series [3] was Active.

For `CN1CCN(c2ccc(/C=C/C(=O)c3ccc(C(=O)/C=C/c4ccc(N5CCN(C)CC5)cc4)cc3)cc2)CC1`, in series [1], the 50% inhibitory concentration (IC50) was over 50 µM. The Activity entry in series [5] was “Non-toxic”. Besides, the Ratio in series [2] was determined as 1.1. The compound further registered an inhibition in series [4] of 35.8%.
